OX1R antag-1 – antagonists of human orexin 1 receptor (OX1R) | Orexin/Hypocretin receptor type 1 (Homo sapiens), O43613 | OX1R-expressing cells, FRET antagonist read-out | inhibition, % at 6.6 µM | actives 1.8% (n = 330,000) | AID 485270, 2010; in the data active = inhibition mostly above about 38%, no sharp cut-off; inactive = mostly below about 40%;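 note: 0% = agonist challenge alone and 100% = reference antagonist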
TAAR1 antag – human TAAR1 antagonists, primary screen, Fluo-8 calcium fluorescence, CHO RD-HGA16 cells; antagonist; Trace amine-associated receptor 1 (Homo sapiens), Q96RJ0; inhibition, % at 3 µM; AID 624466, 2012; actives 1.5% (n = 360,000);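 active = inhibition above a per-plate cutoff, the mean inhibition of test compounds on that plate plus 3 SD, cut at about 49% in these data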;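 note: 0% = DMSO plus EC80 beta-PEA response and 100% = DMSO alone without agonist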
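Test system – hTAAR1-expressing CHO RD-HGA16 cells, Gα16-coupled · Also added – β-PEA at EC80 concentration, post-compound challenge · Compound – 3 µM, single point · Incubation – dye loading 75 min at 37 °C, then 30 min room temperature · Measured by – Fluo-8 intracellular calcium dye fluorescence, real-time kinetic reads · Benchmarks – vehicle and agonist controls · Replicates – singlicate, one well per test compound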
CHO parental Ca – ATP-evoked calcium signal inhibitors, parental CHO, primary screen, counter-screen for OX1R antagonist project, cell-based, fluorescence, Fluo-8 calcium dye | parental CHO-K1, ATP-induced calcium, Fluo-8 fluorescence | inhibition, % at 5.6 µM | actives 0.63% (n = 330,000);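 active = inhibition above that plate's mean sample inhibition plus 3 SD, cut at about 26% in these data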;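 note: 0% = ATP-challenged DMSO wells and 100% = DMSO wells without ATP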
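Measured by: calcium-sensitive Fluo-8 fluorescence / Test system: CHO parental line / Controls: ATP-challenged DMSO wells low, unchallenged DMSO wells high / Measure: % inhibition / Compound: single nominal dose of 5.6 µM per compound / Replicates: single well per compound, no replicates / Reagent: ATP as calcium-mobilizing challenge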
OX1R antag-2 – OX1R (HCRTR1) antagonists, primary screen, fluorescence, CHO/OX1R cells, Fluo-8 calcium, orexin A. Orexin/Hypocretin receptor type 1 (Homo sapiens), O43613. Fluo-8 calcium fluorescence. inhibition, % at 5 µM. actives 0.43% (n = 330,000). AID 434989, 2010;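 active = inhibition above its plate's threshold, mean inhibition of all tested compounds on the plate plus 3 SD, cut at about 37% in these data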;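 note: 0% = orexin A challenge wells and 100% = SB-334867-A antagonist wells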
TAAR1 agonist – human TAAR1 agonists, primary screen, Fluo-8 calcium fluorescence, CHO RD-HGA16 cells. Trace amine-associated receptor 1 (Homo sapiens), Q96RJ0. vehicle wells 0%, saturating PEA agonist 100%. activation, % at 3 µM. actives 0.99% (n = 360,000);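 active = activation above the mean activation of all test compounds in the run plus 3 SD, cut at about 38% in these data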
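System: CHO-derived RD-HGA16 cells with stable Gα16 and human TAAR1. Times: 17-24 h plating, Fluo-8 75 min 37 °C, 30 min RT. Measured by: calcium-sensitive Fluo-8 signal, excitation 470-495, emission 515-575 nm. Read-out basis: % activation relative to PEA EC100 response. Control set: DMSO and PEA EC100. Repeats: no replicates (n 1).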
GPR7 antagonist – GPR7 receptor antagonists, primary screen, cell-based, fluorescence, single concentration; inhibition, % at 4.4 µM; actives 1.1% (n = 290,000); GPR7-expressing cells, fluorescence antagonist assay; in the data active = inhibition above about 16%, passing the limit was not always enough;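 note: cells stimulated with the agonist NPW; 0% = agonist with vehicle and 100% = vehicle without agonist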
Target sequence (P48145 whole entry, looked up): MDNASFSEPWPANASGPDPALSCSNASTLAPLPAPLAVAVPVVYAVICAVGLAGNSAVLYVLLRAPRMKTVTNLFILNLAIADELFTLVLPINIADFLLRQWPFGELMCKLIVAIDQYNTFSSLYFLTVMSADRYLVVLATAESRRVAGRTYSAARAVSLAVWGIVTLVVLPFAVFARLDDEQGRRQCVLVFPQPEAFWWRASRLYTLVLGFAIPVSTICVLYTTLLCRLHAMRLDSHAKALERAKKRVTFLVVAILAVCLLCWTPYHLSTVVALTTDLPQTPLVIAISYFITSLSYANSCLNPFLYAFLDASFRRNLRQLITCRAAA
TAAR1 ag conf – human TAAR1 agonists, retest of hits, confirmation, Fluo-8 calcium fluorescence, CHO RD-HGA16 cells; shares compounds with TAAR1 agonist; scaled: DMSO 0%, maximal phenethylamine 100%; activation, % at 3 µM; actives 82% (n = 2,400); AID 651783, 2012;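 active = activation above a cutoff set at the run's mean compound activation plus 3 SD, cut at about 39% in these data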
Ga16 nonsel ag – nonselective calcium mobilization agonists, CHO-Ga16 cells, counter-screen for hTAAR1 agonist project, cell-based, fluorescence, CHO-Ga16 parental line; shares compounds with TAAR1 agonist; Fluo-8 calcium fluorescence; normalized to maximal ATP response, DMSO zero; activation, % at 3 µM; actives 50% (n = 2,400); AID 651787, 2012;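 active = activation above the run cutoff, the mean activation over all tested wells plus 3 SD, cut at about 12% in these data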;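 note: 0% = DMSO wells and 100% = maximal ATP response on the peak over basal ratio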
TAAR1 desensitize – TAAR1 desensitization by agonist hits, confirmation, counter-screen for TAAR1 agonist project, cell-based, fluorescence, tachyphylaxis; CHO RD-HGA16 hTAAR1, Fluo-8 calcium, beta-PEA response inhibition; AID 651951, 2012; actives 46% (n = 2,400); shares compounds with TAAR1 agonist; inhibition, % at 3 µM;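 active = inhibition above the run cutoff, the mean inhibition of all test compounds plus 3 SD, cut at about 49% in these data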;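 note: beta-PEA stimulus applied at its EC80; loss of beta-PEA calcium signal after compound pretreatment read as receptor desensitization; 0% = DMSO with beta-PEA at EC80 and 100% = DMSO alone without agonist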
Ga16 antag count – inhibition of ATP-evoked calcium response in CHO-Ga16 cells, counter-screen for TAAR1 agonist project, cell-based, fluorescence | shares compounds with TAAR1 agonist | CHO-Ga16 ATP-induced calcium, Fluo-8 fluorescence | inhibition, % at 3 µM | actives 39% (n = 2,400) | AID 651952, 2012;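 active = inhibition above the plate's mean compound inhibition plus 3 SD, computed per plate, cut at about 22% in these data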;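 note: 0% = EC80 ATP with DMSO and 100% = DMSO wells without ATP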
Active calls of the source: *; · = no result shown. Compounds with a hit are over-represented: about 4.6% of the library has one in this group of screens.

SMILES	OX1R antag-1	TAAR1 antag	CHO parental Ca	OX1R antag-2	TAAR1 agonist	GPR7 antagonist	TAAR1 ag conf	Ga16 nonsel ag	TAAR1 desensitize	Ga16 antag count
COc1ccc(CCNC(=O)c2c(N)n(CCN3CCOCC3)c3nc4ccccc4nc23)cc1	45	48	-19	-30	16	-17	·	·	·	·
CCOc1ccc(NC(=O)c2c(C)nn(Cc3ccccc3)c2Cl)cc1	2	64*	-7	-26	54*	3	79*	43*	76*	46*
NCCc1ccc(O)cc1	10	89*	10	4	118*	-6	99*	3	94*	1
N[C@@H]1C[C@H]1c1ccccc1	14	78*	-10	-5	80*	·	99*	10	86*	-2
Nc1c(C(=O)NCCc2ccccc2)c2nc3ccccc3nc2n1CCN1CCOCC1	12	74*	19	24	71*	2	32	13*	47	43*
COc1ccc(CNCCc2ccc(Cl)cc2Cl)cc1	4	-2	-7	-5	5	-10	·	·	·	·
CCCCC(CC)CNCC(O)c1ccccc1 (configuration not stated)	1	5	-16	-26	53*	-2	64*	5	28	4
COc1ccc(C(c2nnnn2C2CCCCC2)N2CCC3(CC2)C(=O)NCN3c2ccccc2)cc1 (configuration not stated)	·	-44	·	·	2	·	·	·	·	·
C=CCN1C[C@H](C)N(C(c2ccc(C(=O)N(CC)CC)cc2)c2cccc(OC)c2)CC1C (some centres not stated)	·	-14	·	·	3	·	·	·	·	·
CC(C)N=C(NC(C)C)N1CC1	·	-9	·	·	0	·	·	·	·	·
CC(Cc1ccccc1)NC(=O)/C=C/C(=O)O (configuration not stated)	2	·	4	11	·	-4	·	2	·	2
COc1ccc2[nH]c3c(c2c1)CCNC3	2	-14	-11	-2	44*	·	59*	0	27	5
CC(C)CN1CCN(Cc2cccc3c2OCO3)CC1CCO (configuration not stated)	28	-28	-8	-4	2	-12	·	·	·	·
COc1cc(OC)c(OC)cc1CNCCc1cccc(F)c1	6	35	-15	-15	79*	-6	78*	12*	36	2
CCOc1ccc(-n2c(-c3ccoc3)nc3ccccc3c2=O)cc1	22	5	-13	-21	7	4	·	·	·	·
CCc1ccc(N2C(=O)NC(=O)/C(=C\C=C\c3ccco3)C2=O)cc1	18	42	-3	-8	73*	-4	67*	26*	69*	19

Source: PubChem BioAssay (The Scripps Research Institute Molecular Screening Center)
